The values that follow come from ChEMBL document CHEMBL1629653, “CMY-31 and CMY-36 cephalosporinases encoded by ColE1-like plasmids” (Antimicrob Agents Chemother, 2009).

pIC50: −log10 of the molar value. Values after ≈ are worked out from the molar mass of the structure shown.

Sequence of Class C beta-lactamase CMY-36 (Q48435 whole entry): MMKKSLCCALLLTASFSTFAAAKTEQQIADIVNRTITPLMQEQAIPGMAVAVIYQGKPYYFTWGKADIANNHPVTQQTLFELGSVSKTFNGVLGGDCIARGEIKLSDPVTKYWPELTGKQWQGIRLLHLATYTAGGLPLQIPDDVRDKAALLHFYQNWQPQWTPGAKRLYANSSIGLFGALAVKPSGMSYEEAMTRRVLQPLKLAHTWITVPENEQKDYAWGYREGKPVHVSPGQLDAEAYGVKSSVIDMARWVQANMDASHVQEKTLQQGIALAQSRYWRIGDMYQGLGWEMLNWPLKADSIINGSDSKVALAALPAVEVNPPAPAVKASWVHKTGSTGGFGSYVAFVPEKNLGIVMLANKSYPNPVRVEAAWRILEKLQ

Tested on in the first experiment: not listed separately
Briefly: Antimicrobial activity against Salmonella enterica serotype Newport AM17274 expressing CMY-31 cephalosporinase by agar dilution method. In kind it is functional, Salmonella enterica subsp. enterica serovar Newport. Summed up:
(§1)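 MICs of β-lactams determined by agar dilution against the clinical isolates.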
For the compound `CO/N=C(\C(=O)N[C@@H]1C(=O)N2C(C(=O)O)=C(COC(N)=O)CS[C@H]12)c1ccco1` [CEFUROXIME], the MIC (in general, the smallest concentration in the dilution series that meets the test's criterion for growth inhibition) was over 256 µg/mL.

The compound `C[C@@H](O)[C@H]1C(=O)N2C(C(=O)O)=C(SCCNC=N)C[C@H]12` [IMIPENEM ANHYDROUS] gave an MIC of 0.25 µg/mL (≈ 0.835 µM).

Compound `CCN1CCN(C(=O)N[C@@H](C(=O)N[C@@H]2C(=O)N3[C@@H]2SC(C)(C)[C@@H]3C(=O)O)c2ccccc2)C(=O)C1=O` [PIPERACILLIN] gave an MIC of 64 µg/mL (≈ 124 µM).

`CC1(C)S[C@@H]2[C@H](NC(=O)[C@H](C(=O)O)c3ccsc3)C(=O)N2[C@H]1C(=O)O` [TICARCILLIN] yielded a minimum inhibitory concentration (MIC) of over 256 µg/mL.

The test system of a further experiment is Klebsiella pneumoniae. Briefly: Antimicrobial activity against Klebsiella pneumoniae HP205 expressing CMY-36 cephalosporinase by agar dilution method. In kind it is functional. In outline:
as §1
(In general: In agar dilution, organisms are placed on agar that contains the substance at set levels.)
The compound `CO/N=C(\C(=O)N[C@@H]1C(=O)N2C(C(=O)O)=C(COC(N)=O)CS[C@H]12)c1ccco1` [CEFUROXIME] showed an MIC of over 256 µg/mL.

For `C[C@@H](O)[C@H]1C(=O)N2C(C(=O)O)=C(SCCNC=N)C[C@H]12` [IMIPENEM ANHYDROUS], the MIC turned out to be 0.5 µg/mL (≈ 1.67 µM).

`CCN1CCN(C(=O)N[C@@H](C(=O)N[C@@H]2C(=O)N3[C@@H]2SC(C)(C)[C@@H]3C(=O)O)c2ccccc2)C(=O)C1=O` [PIPERACILLIN]: the lowest concentration to inhibit growth (MIC) was 128 µg/mL (≈ 247 µM).

`CC1(C)S[C@@H]2[C@H](NC(=O)[C@H](C(=O)O)c3ccsc3)C(=O)N2[C@H]1C(=O)O` [TICARCILLIN]: the MIC was over 256 µg/mL.

Another experiment deals with Escherichia coli. Briefly: Antimicrobial activity against Escherichia coli DH5[alpha] transformant harboring pA172 plasmid expressing cephalosporinase CMY-31 by agar dilution method. It counts as functional.
With `CO/N=C(\C(=O)N[C@@H]1C(=O)N2C(C(=O)O)=C(COC(N)=O)CS[C@H]12)c1ccco1` [CEFUROXIME], the minimum inhibitory concentration (MIC) was over 256 µg/mL.

On to `C[C@@H](O)[C@H]1C(=O)N2C(C(=O)O)=C(SCCNC=N)C[C@H]12` [IMIPENEM ANHYDROUS], for which 0.5 µg/mL (≈ 1.67 µM) was the least that counted as inhibitory (MIC).

Turning to `CCN1CCN(C(=O)N[C@@H](C(=O)N[C@@H]2C(=O)N3[C@@H]2SC(C)(C)[C@@H]3C(=O)O)c2ccccc2)C(=O)C1=O` [PIPERACILLIN], the MIC amounted to 128 µg/mL (≈ 247 µM).

With `CC1(C)S[C@@H]2[C@H](NC(=O)[C@H](C(=O)O)c3ccsc3)C(=O)N2[C@H]1C(=O)O` [TICARCILLIN], the MIC is over 256 µg/mL.

The next experiment relates to Escherichia coli. Briefly: Antimicrobial activity against Escherichia coli DH5[alpha] transformant harboring pH205 plasmid expressing cephalosporinase CMY-36 by agar dilution method. It counts as functional.
Consider `CO/N=C(\C(=O)N[C@@H]1C(=O)N2C(C(=O)O)=C(COC(N)=O)CS[C@H]12)c1ccco1` [CEFUROXIME], for which the MIC is over 256 µg/mL.

In turn, `C[C@@H](O)[C@H]1C(=O)N2C(C(=O)O)=C(SCCNC=N)C[C@H]12` [IMIPENEM ANHYDROUS] displayed a minimal inhibitory concentration (MIC) of 0.5 µg/mL (≈ 1.67 µM).

For `CCN1CCN(C(=O)N[C@@H](C(=O)N[C@@H]2C(=O)N3[C@@H]2SC(C)(C)[C@@H]3C(=O)O)c2ccccc2)C(=O)C1=O` [PIPERACILLIN], the lowest concentration to inhibit growth (MIC) was 128 µg/mL (≈ 247 µM).

In the case of `CC1(C)S[C@@H]2[C@H](NC(=O)[C@H](C(=O)O)c3ccsc3)C(=O)N2[C@H]1C(=O)O` [TICARCILLIN], the MIC is over 256 µg/mL.

A further experiment concerns Escherichia coli. Kind of experiment: Antimicrobial activity against Escherichia coli DH5[alpha] harboring pB-c31 plasmid expressing cephalosporinase CMY-31 by agar dilution method. In kind it is functional.
The compound `CO/N=C(\C(=O)N[C@@H]1C(=O)N2C(C(=O)O)=C(COC(N)=O)CS[C@H]12)c1ccco1` [CEFUROXIME] gave an MIC of over 256 µg/mL.

Turning to `C[C@@H](O)[C@H]1C(=O)N2C(C(=O)O)=C(SCCNC=N)C[C@H]12` [IMIPENEM ANHYDROUS], 0.5 µg/mL (≈ 1.67 µM) was the least that counted as inhibitory (MIC).

`CCN1CCN(C(=O)N[C@@H](C(=O)N[C@@H]2C(=O)N3[C@@H]2SC(C)(C)[C@@H]3C(=O)O)c2ccccc2)C(=O)C1=O` [PIPERACILLIN] showed an MIC of 256 µg/mL (≈ 495 µM).

Regarding `CC1(C)S[C@@H]2[C@H](NC(=O)[C@H](C(=O)O)c3ccsc3)C(=O)N2[C@H]1C(=O)O` [TICARCILLIN], the MIC is over 256 µg/mL.

The subject of a further experiment is Escherichia coli. Briefly: Antimicrobial activity against Escherichia coli DH5[alpha] harboring pB-c36 plasmid expressing cephalosporinase CMY-36 by agar dilution method. In kind it is functional.
As for `CO/N=C(\C(=O)N[C@@H]1C(=O)N2C(C(=O)O)=C(COC(N)=O)CS[C@H]12)c1ccco1` [CEFUROXIME], the MIC is over 256 µg/mL.

Take `C[C@@H](O)[C@H]1C(=O)N2C(C(=O)O)=C(SCCNC=N)C[C@H]12` [IMIPENEM ANHYDROUS]: the MIC amounted to 0.5 µg/mL (≈ 1.67 µM).

In turn, `CCN1CCN(C(=O)N[C@@H](C(=O)N[C@@H]2C(=O)N3[C@@H]2SC(C)(C)[C@@H]3C(=O)O)c2ccccc2)C(=O)C1=O` [PIPERACILLIN] registered an MIC of 256 µg/mL (≈ 495 µM).

`CC1(C)S[C@@H]2[C@H](NC(=O)[C@H](C(=O)O)c3ccsc3)C(=O)N2[C@H]1C(=O)O` [TICARCILLIN] gave an MIC of over 256 µg/mL.

For a further experiment, the system named is Escherichia coli. Briefly: Antimicrobial activity against Escherichia coli DH5[alpha] harboring pB-c2 plasmid expressing cephalosporinase CMY-2 by agar dilution method. It counts as functional.
`CO/N=C(\C(=O)N[C@@H]1C(=O)N2C(C(=O)O)=C(COC(N)=O)CS[C@H]12)c1ccco1` [CEFUROXIME] returned an MIC of over 256 µg/mL.

For `C[C@@H](O)[C@H]1C(=O)N2C(C(=O)O)=C(SCCNC=N)C[C@H]12` [IMIPENEM ANHYDROUS], the MIC amounted to 0.5 µg/mL (≈ 1.67 µM).

`CCN1CCN(C(=O)N[C@@H](C(=O)N[C@@H]2C(=O)N3[C@@H]2SC(C)(C)[C@@H]3C(=O)O)c2ccccc2)C(=O)C1=O` [PIPERACILLIN] had an MIC of 256 µg/mL (≈ 495 µM).

Regarding `CC1(C)S[C@@H]2[C@H](NC(=O)[C@H](C(=O)O)c3ccsc3)C(=O)N2[C@H]1C(=O)O` [TICARCILLIN], the MIC was over 256 µg/mL.

The subject of the next experiment is Escherichia coli. Kind of experiment: Antimicrobial activity against Escherichia coli DH5[alpha] harboring pBCSK plasmid by agar dilution method. In kind it is functional.
With `CO/N=C(\C(=O)N[C@@H]1C(=O)N2C(C(=O)O)=C(COC(N)=O)CS[C@H]12)c1ccco1` [CEFUROXIME], the MIC turned out to be 2 µg/mL (≈ 4.71 µM).

Compound `CCN1CCN(C(=O)N[C@@H](C(=O)N[C@@H]2C(=O)N3[C@@H]2SC(C)(C)[C@@H]3C(=O)O)c2ccccc2)C(=O)C1=O` [PIPERACILLIN] yielded an MIC of 1 µg/mL (≈ 1.93 µM).

In turn, `CC1(C)S[C@@H]2[C@H](NC(=O)[C@H](C(=O)O)c3ccsc3)C(=O)N2[C@H]1C(=O)O` [TICARCILLIN] yielded an MIC of 2 µg/mL (≈ 5.2 µM).

Tested on in the next experiment: not listed separately
Briefly: Antimicrobial activity against Salmonella enterica serotype Newport AM17274 expressing CMY-31 cephalosporinase by agar dilution method in presence of Tazobactam. In kind it is functional, Salmonella enterica subsp. enterica serovar Newport.
Consider `CCN1CCN(C(=O)N[C@@H](C(=O)N[C@@H]2C(=O)N3[C@@H]2SC(C)(C)[C@@H]3C(=O)O)c2ccccc2)C(=O)C1=O` [PIPERACILLIN], for which the MIC was found to be 16 µg/mL.

For another experiment, the system named is Klebsiella pneumoniae. Briefly: Antimicrobial activity against Klebsiella pneumoniae HP205 expressing CMY-36 cephalosporinase by agar dilution method in presence of Tazobactam. In kind it is functional.
Regarding `CCN1CCN(C(=O)N[C@@H](C(=O)N[C@@H]2C(=O)N3[C@@H]2SC(C)(C)[C@@H]3C(=O)O)c2ccccc2)C(=O)C1=O` [PIPERACILLIN], the MIC amounted to 32 µg/mL.

The test system of the next experiment is Escherichia coli. Kind of experiment: Antimicrobial activity against Escherichia coli DH5[alpha] transformant harboring pA172 plasmid expressing cephalosporinase CMY-31 by agar dilution method in presence of Tazobactam. In kind it is functional.
For `CCN1CCN(C(=O)N[C@@H](C(=O)N[C@@H]2C(=O)N3[C@@H]2SC(C)(C)[C@@H]3C(=O)O)c2ccccc2)C(=O)C1=O` [PIPERACILLIN], the MIC was 32 µg/mL.

The test system of a further experiment is Escherichia coli. Briefly: Antimicrobial activity against Escherichia coli DH5[alpha] transformant harboring pH205 plasmid expressing cephalosporinase CMY-36 by agar dilution method in presence of Tazobactam. It counts as functional.
For `CCN1CCN(C(=O)N[C@@H](C(=O)N[C@@H]2C(=O)N3[C@@H]2SC(C)(C)[C@@H]3C(=O)O)c2ccccc2)C(=O)C1=O` [PIPERACILLIN], the MIC amounted to 32 µg/mL.

In a further experiment the test system is Escherichia coli. Kind of experiment: Antimicrobial activity against Escherichia coli DH5[alpha] harboring pB-c31 plasmid expressing cephalosporinase CMY-31 by agar dilution method in presence of Tazobactam. In kind it is functional.
Turning to `CCN1CCN(C(=O)N[C@@H](C(=O)N[C@@H]2C(=O)N3[C@@H]2SC(C)(C)[C@@H]3C(=O)O)c2ccccc2)C(=O)C1=O` [PIPERACILLIN], the minimal inhibitory concentration (MIC) is 64 µg/mL.

In another experiment the test system is Escherichia coli. Briefly: Antimicrobial activity against Escherichia coli DH5[alpha] harboring pB-c36 plasmid expressing cephalosporinase CMY-36 by agar dilution method in presence of Tazobactam. In kind it is functional.
With `CCN1CCN(C(=O)N[C@@H](C(=O)N[C@@H]2C(=O)N3[C@@H]2SC(C)(C)[C@@H]3C(=O)O)c2ccccc2)C(=O)C1=O` [PIPERACILLIN], the MIC amounted to 64 µg/mL.

The test system of another experiment is Escherichia coli. Kind of experiment: Antimicrobial activity against Escherichia coli DH5[alpha] harboring pB-c2 plasmid expressing cephalosporinase CMY-2 by agar dilution method in presence of Tazobactam. It counts as functional.
On to `CCN1CCN(C(=O)N[C@@H](C(=O)N[C@@H]2C(=O)N3[C@@H]2SC(C)(C)[C@@H]3C(=O)O)c2ccccc2)C(=O)C1=O` [PIPERACILLIN], for which the MIC is 64 µg/mL.

In another experiment the test system is Escherichia coli. Briefly: Antimicrobial activity against Escherichia coli DH5[alpha] harboring pBCSK plasmid by agar dilution method in presence of Tazobactam. In kind it is functional.
As for `CCN1CCN(C(=O)N[C@@H](C(=O)N[C@@H]2C(=O)N3[C@@H]2SC(C)(C)[C@@H]3C(=O)O)c2ccccc2)C(=O)C1=O` [PIPERACILLIN], the MIC came to 0.5 µg/mL.

The next experiment addresses Class C beta-lactamase CMY-36 (Klebsiella pneumoniae, UniProt Q48435). Briefly: Inhibition of Klebsiella pneumoniae HP205 cephalosporinase CMY-36 by UV spectrophotometer in presence of 100 uM of cephalothin.
In the case of `C[C@]1(/C=C\C#N)[C@H](C(=O)O)N2C(=O)C[C@H]2S1(=O)=O`, the pIC50 – broadly, −log10 of the IC50, conventionally taken in molar units – was 6.52.

For the compound `Cc1onc(-c2ccccc2Cl)c1C(=O)N[C@@H]1C(=O)N2[C@@H]1SC(C)(C)[C@@H]2C(=O)O` [CLOXACILLIN], the pIC50 was 8.40.

Tested on in another experiment: not listed separately
Briefly: Inhibition of CMY-2 by UV spectrophotometer in presence of 100 uM of cephalothin.
On to `C[C@]1(/C=C\C#N)[C@H](C(=O)O)N2C(=O)C[C@H]2S1(=O)=O`, for which the pIC50 was 6.52.

On to `Cc1onc(-c2ccccc2Cl)c1C(=O)N[C@@H]1C(=O)N2[C@@H]1SC(C)(C)[C@@H]2C(=O)O` [CLOXACILLIN], for which the pIC50 was 8.40.
